Data set [1] deals with Salmonella typhimurium. Briefly: Genotoxicity in Salmonella Typhimurium by Ames test in presence of S9 fraction. It counts as toxicity, organism-based. Particulars: salmonella enterica subsp. enterica serovar typhimurium. On the technique in general: In the Ames test, an excess of revertant colonies over the control signals mutagenicity.
Data set [2] concerns the target Cytochrome P450 3A4 (Homo sapiens, UniProt P08684). Briefly: Inhibition of CYP3A4. Format: ADME.
For data set [3], the target named is Voltage-gated inwardly rectifying potassium channel KCNH2 (Homo sapiens, UniProt Q12809). Briefly: Inhibition of human ERG.
In data set [4] the target is Cytochrome P450 2C9 (Homo sapiens, UniProt P11712). Briefly: Inhibition of CYP2C9. Format: ADME.
Data set [5] has as its target Cytochrome P450 2C19 (Homo sapiens, UniProt P33261). Briefly: Inhibition of CYP2C19. It counts as ADME.
For data set [6], the target named is Cytochrome P450 2D6 (Homo sapiens, UniProt P10635). Briefly: Inhibition of CYP2D6. Format: ADME.
Data set [7] has as its target T1, Adenosine receptor A2b (Homo sapiens, UniProt P29275).
T1 sequence (P29275 whole entry): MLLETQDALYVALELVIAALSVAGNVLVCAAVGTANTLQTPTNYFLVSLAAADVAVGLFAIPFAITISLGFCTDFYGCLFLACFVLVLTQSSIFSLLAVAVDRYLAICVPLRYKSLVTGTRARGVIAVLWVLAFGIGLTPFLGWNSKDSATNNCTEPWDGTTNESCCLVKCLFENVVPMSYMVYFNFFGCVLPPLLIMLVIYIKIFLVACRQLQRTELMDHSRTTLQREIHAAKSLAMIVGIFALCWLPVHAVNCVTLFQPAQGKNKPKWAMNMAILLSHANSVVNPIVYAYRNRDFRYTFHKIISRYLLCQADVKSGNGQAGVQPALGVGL
Briefly: Inhibition of human adenosine A2B receptor expressed in CHO cells assessed as decrease in cellular cAMP level after 20 to 25 mins. It counts as functional, cell-based. For orientation: cAMP levels reflect the balance of adenylyl cyclase and phosphodiesterase activity.

Data set [8] addresses Adenosine receptor A2a (Homo sapiens, UniProt P29274). Briefly: Displacement of [3H]ZM241385 from human adenosine A2A receptor after 1 hr. Background: In a radioligand displacement assay an active substance lowers the binding of a labelled ligand.
Data set [9] deals with T2, Adenosine receptor A1 (Homo sapiens, UniProt P30542).
T2 sequence (P30542 whole entry): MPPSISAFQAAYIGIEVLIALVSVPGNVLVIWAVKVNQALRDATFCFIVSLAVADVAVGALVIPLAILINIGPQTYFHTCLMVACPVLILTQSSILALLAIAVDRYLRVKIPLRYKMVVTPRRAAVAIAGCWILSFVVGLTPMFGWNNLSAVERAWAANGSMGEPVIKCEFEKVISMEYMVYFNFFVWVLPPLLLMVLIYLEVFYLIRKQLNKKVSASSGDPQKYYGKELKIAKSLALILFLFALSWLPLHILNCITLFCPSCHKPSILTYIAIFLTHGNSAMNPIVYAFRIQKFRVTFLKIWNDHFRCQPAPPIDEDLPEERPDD
Briefly: Displacement of [3H]-DPCPX from human adenosine A1 receptor after 1 hr. The essentials:
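Human A1 receptor membranes, diluted in HEPES 50 mM, NaCl 100 mM, MgCl2 1 mM, were incubated with [3H]-DPCPX (4.8 nM final) and test compound for 1 h at room temperature with orbital shaking. Reactions were filtered on polyethyleneimine-treated filter plates, air dried and counted by scintillation. Values given as Ki.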

The target of data set [10] is T1, Adenosine receptor A2b. Briefly: Displacement of [3H]ZM241385 from human adenosine A2B receptor expressed in CHO cells after 1 hr. It counts as cell-based. The essentials:
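Whole CHO cells expressing human A2B were harvested mechanically at 80% confluence, frozen in aliquots and resuspended in assay buffer on the day of assay. Cells were incubated with [3H]-ZM241385 (30 nM final) and test compound for 1 h at room temperature with orbital shaking. Reactions were filtered on polyethyleneimine-treated plates and counted by scintillation. Values given as Ki.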

pIC50, pKi: −log10 of the molar value. Some results are limits rather than exact numbers.

Experimental findings from ChEMBL document CHEMBL1759892 (Bioorg Med Chem Lett, 2011) are described below.

Chain of Adenosine receptor A2a (P29274 whole entry): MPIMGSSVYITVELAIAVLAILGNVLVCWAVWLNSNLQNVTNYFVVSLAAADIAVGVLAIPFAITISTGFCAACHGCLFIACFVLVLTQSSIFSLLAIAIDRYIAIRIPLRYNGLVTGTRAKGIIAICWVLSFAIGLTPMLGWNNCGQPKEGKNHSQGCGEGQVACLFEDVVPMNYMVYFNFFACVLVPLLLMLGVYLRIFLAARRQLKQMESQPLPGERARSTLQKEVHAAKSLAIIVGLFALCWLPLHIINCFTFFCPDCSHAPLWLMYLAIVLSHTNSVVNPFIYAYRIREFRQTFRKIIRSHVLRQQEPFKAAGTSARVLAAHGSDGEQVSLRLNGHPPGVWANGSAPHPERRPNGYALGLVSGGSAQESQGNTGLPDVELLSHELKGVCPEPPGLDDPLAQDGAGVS
Chain of Cytochrome P450 2C19 (P33261 whole entry): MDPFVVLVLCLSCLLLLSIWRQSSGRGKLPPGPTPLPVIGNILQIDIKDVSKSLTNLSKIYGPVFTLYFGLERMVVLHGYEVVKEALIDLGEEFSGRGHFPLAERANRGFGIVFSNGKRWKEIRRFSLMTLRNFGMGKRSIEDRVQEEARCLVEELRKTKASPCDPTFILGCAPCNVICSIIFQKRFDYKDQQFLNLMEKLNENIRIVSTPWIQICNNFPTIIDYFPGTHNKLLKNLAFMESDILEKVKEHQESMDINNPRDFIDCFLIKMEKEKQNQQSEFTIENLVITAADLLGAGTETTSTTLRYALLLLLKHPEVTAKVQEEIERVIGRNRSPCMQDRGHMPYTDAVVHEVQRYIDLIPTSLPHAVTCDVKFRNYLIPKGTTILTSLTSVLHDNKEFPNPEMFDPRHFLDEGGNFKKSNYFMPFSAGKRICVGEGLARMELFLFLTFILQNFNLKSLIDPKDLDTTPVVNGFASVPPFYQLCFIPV
Chain of Cytochrome P450 3A4 (P08684 whole entry): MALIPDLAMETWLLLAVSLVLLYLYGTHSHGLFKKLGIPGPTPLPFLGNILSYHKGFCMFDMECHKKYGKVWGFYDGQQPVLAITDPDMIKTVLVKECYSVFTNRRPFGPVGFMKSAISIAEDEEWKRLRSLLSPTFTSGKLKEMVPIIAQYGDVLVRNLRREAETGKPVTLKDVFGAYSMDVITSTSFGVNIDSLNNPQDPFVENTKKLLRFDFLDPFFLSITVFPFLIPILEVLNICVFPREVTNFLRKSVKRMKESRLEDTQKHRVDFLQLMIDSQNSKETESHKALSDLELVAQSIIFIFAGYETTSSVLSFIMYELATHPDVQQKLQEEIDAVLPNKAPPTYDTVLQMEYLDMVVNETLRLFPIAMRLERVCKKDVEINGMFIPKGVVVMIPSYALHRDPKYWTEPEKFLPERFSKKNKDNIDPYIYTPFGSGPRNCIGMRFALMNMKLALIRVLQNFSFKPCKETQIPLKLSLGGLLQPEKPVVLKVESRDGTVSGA
Chain of Cytochrome P450 2C9 (P11712 whole entry): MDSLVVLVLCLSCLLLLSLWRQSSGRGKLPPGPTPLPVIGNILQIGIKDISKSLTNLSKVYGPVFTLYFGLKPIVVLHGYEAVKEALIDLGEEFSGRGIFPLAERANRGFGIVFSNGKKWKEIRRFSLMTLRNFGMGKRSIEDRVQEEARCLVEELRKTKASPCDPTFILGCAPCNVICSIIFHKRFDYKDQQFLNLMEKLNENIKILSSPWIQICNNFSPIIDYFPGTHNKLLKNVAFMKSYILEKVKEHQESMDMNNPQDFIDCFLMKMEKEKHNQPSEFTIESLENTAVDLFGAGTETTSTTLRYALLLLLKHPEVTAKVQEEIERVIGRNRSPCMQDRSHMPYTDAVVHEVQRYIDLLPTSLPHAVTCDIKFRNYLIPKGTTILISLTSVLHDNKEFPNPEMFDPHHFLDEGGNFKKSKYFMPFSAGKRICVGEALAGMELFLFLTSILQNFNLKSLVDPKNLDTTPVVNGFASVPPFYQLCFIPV
Chain of Cytochrome P450 2D6 (P10635 whole entry): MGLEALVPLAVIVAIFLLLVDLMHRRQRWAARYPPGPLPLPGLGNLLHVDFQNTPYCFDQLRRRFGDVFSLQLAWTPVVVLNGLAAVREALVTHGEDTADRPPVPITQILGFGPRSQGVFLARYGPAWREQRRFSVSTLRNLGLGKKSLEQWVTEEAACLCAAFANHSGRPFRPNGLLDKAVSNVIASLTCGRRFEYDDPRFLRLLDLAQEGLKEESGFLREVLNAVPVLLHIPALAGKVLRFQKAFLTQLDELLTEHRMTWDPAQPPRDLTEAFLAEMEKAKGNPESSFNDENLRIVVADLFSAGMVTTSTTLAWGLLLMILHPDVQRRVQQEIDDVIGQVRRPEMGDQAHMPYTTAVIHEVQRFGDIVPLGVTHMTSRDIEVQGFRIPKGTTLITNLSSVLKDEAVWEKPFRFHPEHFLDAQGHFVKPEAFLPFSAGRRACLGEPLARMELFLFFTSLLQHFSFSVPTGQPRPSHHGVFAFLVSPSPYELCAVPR
Chain of Voltage-gated inwardly rectifying potassium channel KCNH2 (Q12809 whole entry): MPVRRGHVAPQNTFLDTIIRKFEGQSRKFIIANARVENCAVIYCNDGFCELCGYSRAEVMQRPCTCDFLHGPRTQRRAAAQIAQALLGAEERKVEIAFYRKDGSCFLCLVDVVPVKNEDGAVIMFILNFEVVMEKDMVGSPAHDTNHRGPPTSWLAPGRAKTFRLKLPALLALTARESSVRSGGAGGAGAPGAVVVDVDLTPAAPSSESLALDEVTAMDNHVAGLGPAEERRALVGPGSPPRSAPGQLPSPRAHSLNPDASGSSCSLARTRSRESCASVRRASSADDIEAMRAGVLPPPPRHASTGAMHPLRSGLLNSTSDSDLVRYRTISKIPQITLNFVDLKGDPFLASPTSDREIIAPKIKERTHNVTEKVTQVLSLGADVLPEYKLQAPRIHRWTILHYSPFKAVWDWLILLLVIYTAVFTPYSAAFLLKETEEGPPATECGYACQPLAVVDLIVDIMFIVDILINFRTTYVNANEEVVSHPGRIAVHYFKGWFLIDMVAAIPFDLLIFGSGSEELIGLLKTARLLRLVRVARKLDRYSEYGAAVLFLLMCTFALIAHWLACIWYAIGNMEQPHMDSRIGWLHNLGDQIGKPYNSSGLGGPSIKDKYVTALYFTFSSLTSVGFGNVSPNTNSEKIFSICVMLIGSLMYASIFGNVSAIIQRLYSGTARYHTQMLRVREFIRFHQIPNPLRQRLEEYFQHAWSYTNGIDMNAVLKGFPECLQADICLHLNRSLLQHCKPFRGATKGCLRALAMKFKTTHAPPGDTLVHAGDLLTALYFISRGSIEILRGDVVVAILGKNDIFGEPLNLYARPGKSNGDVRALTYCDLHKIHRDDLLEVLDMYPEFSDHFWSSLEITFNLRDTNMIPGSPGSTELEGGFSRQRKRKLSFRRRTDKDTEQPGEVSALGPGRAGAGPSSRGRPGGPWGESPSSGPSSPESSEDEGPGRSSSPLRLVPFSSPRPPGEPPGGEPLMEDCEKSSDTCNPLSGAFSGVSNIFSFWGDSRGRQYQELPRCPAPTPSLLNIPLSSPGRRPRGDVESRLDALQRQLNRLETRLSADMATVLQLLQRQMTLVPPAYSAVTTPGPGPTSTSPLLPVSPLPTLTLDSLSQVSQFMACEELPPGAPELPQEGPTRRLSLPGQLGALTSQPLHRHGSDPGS

For the molecule `CCN(C(C)=O)c1ccc(OC)c2nc(NC(=O)c3ccnn3C)sc12`, the Activity result in data set [1] was “Non-toxic”. Besides, the pIC50 (in general, the IC50 on a negative log10 scale, so that one unit is a factor of ten) was less than 4.30 in data set [2]; less than 4.00 in [3]; less than 4.30 in [4]; less than 4.30 in data set [5]; less than 4.30 in data set [6].

Take `CCN(C(C)=O)c1ccc(OC)c2nc(NC(=O)[C@H]3CC[C@@H](NS(=O)(=O)c4cccc(C(F)(F)F)c4)CC3)sc12`: the pIC50 in data set [7] was 7.80. For the same molecule, the results for the pKi in data set [8] and in data set [9] were 6.96 and 7.34, respectively.

Turning to `CCN(C(C)=O)c1ccc(OC)c2nc(NC(=O)[C@@H]3CCN(S(=O)(=O)c4cccc(C(F)(F)F)c4)C3)sc12`, the pIC50 in data set [7] was 7.38. In addition, the pKi (usually the negative decadic logarithm of the Ki, by convention in mol/L) was 6.22 in [8] and 6.66 in data set [9].

In the case of `CCN(C(C)=O)c1ccc(OC)c2nc(NC(=O)[C@@H]3CCN(C(=O)c4cccc(C(F)(F)F)c4)C3)sc12`, the pIC50 in [7] is 7.85. Besides, the pKi in data set [8] is 5.69; in data set [9], 7.00; in data set [10], 7.74.

For the molecule `CCN(C(C)=O)c1ccc(OC)c2nc(NC(=O)[C@H]3CCN(C(=O)c4cccc(C(F)(F)F)c4)C3)sc12`, in data set [7], the pIC50 is 7.39. Further, the figures for the pKi in data set [8] and in [9] were 6.15 and 6.92, respectively.

On to `CCN(C(C)=O)c1ccc(OC)c2nc(NC(=O)[C@@H]3CC[C@H](NC(=O)c4cccc(C(F)(F)F)c4)C3)sc12`, for which the pIC50 in data set [7] is 8.10. Further, the pKi in [8] is 7.09; in [9], 7.21.

In the case of `CCN(C(C)=O)c1ccc(OC)c2nc(NC(=O)[C@@H]3CC[C@@H](NC(=O)c4cccc(C(F)(F)F)c4)C3)sc12`, in [7], the pIC50 is 8.10. The pKi in data set [8] and in [9] was 7.51 in each case.

With `CCN(C(C)=O)c1ccc(OC)c2nc(NC(=O)[C@@H]3CCN(Cc4cccc(C(F)(F)F)c4)C3)sc12`, the pIC50 in data set [7] is 7.14.

Take `CCN(C(C)=O)c1ccc(OC)c2nc(NC(=O)C3CCN(C(=O)c4cccc(C(F)(F)F)c4)CC3)sc12`: the pIC50 in [7] was 7.77. In addition, the pKi in [8] was 6.64; in [9], 8.70.

With `CCN(C(C)=O)c1ccc(OC)c2nc(NC(=O)C3CCN(S(=O)(=O)c4cccc(C(F)(F)F)c4)CC3)sc12`, in data set [7], the pIC50 was 7.31. For the same molecule, the pKi is 5.98 in data set [8] and 7.11 in data set [9].

As to `CCN(C(C)=O)c1ccc(OC)c2nc(NC(=O)C3CCN(Cc4cccc(C(F)(F)F)c4)CC3)sc12`, the pIC50 in [7] is 7.36. The pKi in data set [8] is 6.00; in [9], 8.00.

Consider `CCN(C(C)=O)c1ccc(OC)c2nc(NC(=O)[C@H]3CC[C@H](NC(=O)c4cccc(C(F)(F)F)c4)CC3)sc12`, for which the pIC50 in [7] is 7.55. Besides, the results for the pKi in data set [8] and in data set [9] were 6.33 and 8.15, respectively.

`CCN(C(C)=O)c1ccc(OC)c2nc(NC(=O)[C@H]3CC[C@@H](NC(=O)c4cccc(C(F)(F)F)c4)CC3)sc12`: the negative-log IC50 (pIC50) in data set [7] was 7.59. The negative logarithm of the Ki (pKi) in data set [8] was 7.28; in [9], 7.70.

In the case of `CCN(C(C)=O)c1ccc(OC)c2nc(NC(=O)N3CCC(O)(c4cccc(C(F)(F)F)c4)CC3)sc12`, in data set [7], the pIC50 is 8.10. In addition, the pKi in data set [8] was 6.68; in data set [9], 7.72; in data set [10], 8.30.

On to `CCN(C(C)=O)c1ccc(OC)c2nc(NC(=O)N3CCC(c4cccc(C(F)(F)F)c4)CC3)sc12`, for which the pIC50 in [7] was 7.74. Also, the values for the pKi in data set [8] and in [9] were 6.62 and 8.30, respectively.

With `CCN(C(C)=O)c1ccc(OC)c2nc(NC(=O)N3CCC(S(=O)(=O)c4cccc(C(F)(F)F)c4)CC3)sc12`, in data set [7], the pIC50 is 7.70. The pKi in data set [8] is 6.28; in data set [9], 6.16.

For `CCN(C(C)=O)c1ccc(OC)c2nc(NC(=O)[C@@H]3CC[C@H](NCc4cccc(C(F)(F)F)c4)C3)sc12` (relative stereo), in data set [7], the pIC50 was 7.72. Further, the pKi in data set [8] is 6.74; in data set [9], 6.66.
